# Laboratory results as given in ChEMBL document CHEMBL4765248, “Design, synthesis, biological evaluation and molecular docking study of novel thieno[3,2-d]pyrimidine derivatives as potent FAK inhibitors” (Eur J Med Chem, 2020).
# How the values were obtained:
# [1] = organism: Homo sapiens; test: Inhibition of His-tagged human PKA catalytic domain expressed in Escherichia coli expression system at 1 uM by Selectscreen kinase assay
# Procedure, shortened: (§1)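 Single-point screen at 1 μM final against a panel of 25 kinases using a commercial profiling service; mean of three independent experiments each run in triplicate.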
# [2] = biological target: Focal adhesion kinase 1 (Homo sapiens, UniProt Q05397); test: Inhibition of GST-tagged full length human FAK expressed in baculovirus expression system at 1 uM by Selectscreen kinase assay; procedure, shortened: as §1
# [3] = test system: MDA-MB-231; test: Antiproliferative activity against human MDA-MB-231 cells assessed as cell viability at 0.1 uM measured after 48 hrs by MTT assay (reference value: 100%); format: functional; settings: read-out: Activity
# [4] = biological target: Cyclin-dependent kinase 2 (Homo sapiens) (UniProt P24941); test: Inhibition of human CDK2 at 1 uM by Selectscreen kinase assay; procedure, shortened: as §1
# [5] = test system: MDA-MB-231; test: Antiproliferative activity against human MDA-MB-231 cells assessed as cell viability at 0.5 uM measured after 48 hrs by MTT assay (reference value: 100%); format: functional; settings: read-out: Activity
# [6] = test system: MDA-MB-231; test: Induction of cell cycle arrest in human MDA-MB-231 cells assessed as accumulation of cells at S phase at 0.2 uM measured after 48 hrs by PI staining based flow cytometry method (reference value: 39.17%); format: functional
# [7] = biological target: Calcium/calmodulin-dependent protein kinase kinase 2 (Homo sapiens) (UniProt Q96RR4); test: Inhibition of GST-tagged full length human CAMKK2 expressed in baculovirus expression system at 1 uM by Selectscreen kinase assay
# Procedure, shortened: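 Commercial SelectScreen profiling panel of 25 kinases, test compound at 1 μM. Values are the mean of three independent experiments, each run in triplicate.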
# [8] = biological target: Rho-associated protein kinase 1 (Homo sapiens) (UniProt Q13464); test: Inhibition of GST-tagged recombinant human ROCK1 catalytic domain (1-535) expressed in baculovirus expression system at 1 uM by Selectscreen kinase assay; procedure, shortened: as §1
# [9] = biological target: Mast/stem cell growth factor receptor Kit (Homo sapiens) (UniProt P10721); test: Inhibition of His-tagged human KIT cytoplasmic domain expressed in baculovirus expression system at 1 uM by Selectscreen kinase assay; procedure, shortened: as §1
# [10] = biological target: Tyrosine-protein kinase ZAP-70 (Homo sapiens) (UniProt P43403); test: Inhibition of His-tagged full-length recombinant human ZAP-70 expressed in baculovirus expression system at 1 uM by Selectscreen kinase assay; procedure, shortened: as §1
# [11] = test system: MDA-MB-231; test: Induction of apoptosis in human MDA-MB-231 cells assessed as viable cells at 0.1 uM incubated for 48 hrs by Annexin V-FITC/PI staining based flow cytometric analysis (reference value: 95.84%); format: functional; settings: read-out: Activity
# [12] = Metabolic stability in rat liver microsomes assessed as parent compound remaining at 1 uM measured after 60 mins in presence of NADPH by LC-MS/MS analysis; format: ADME, Microsome; settings: read-out: Stabilty
# Procedure, shortened: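 Rat liver microsomes (0.5 mg/mL) were incubated at 37 °C with 1 μM compound in 100 mM potassium phosphate, pH 7.4, with 10 mM MgCl2. Reaction was started with prewarmed NADPH cofactor and sampled at 0, 5, 10, 20, 30 and 60 min. Protein was precipitated with cold acetonitrile and supernatants analysed by LC-MS/MS to give half-life, 1 h remaining and intrinsic clearance.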
# [13] = test system: MDA-MB-231; test: Induction of cell cycle arrest in human MDA-MB-231 cells assessed as accumulation of cells at G2/M phase at 0.4 uM measured after 48 hrs by PI staining based flow cytometry method (reference value: 17.40%); format: functional
# [14] = test system: A549; test: Antiproliferative activity against human A549 cells assessed as cell viability at 0.1 uM measured after 24 hrs by MTT assay (reference value: 100%); format: functional; settings: read-out: Activity
# [15] = test system: MDA-MB-231; test: Antiproliferative activity against human MDA-MB-231 cells assessed as reduction in cell viability measured after 24 to 72 hrs by MTT assay; format: functional, cell-based; settings: dose 0.1-2.5 µM, time 24-72 hrs
# [16] = Metabolic stability in rat liver microsomes assessed as parent compound remaining at 1 uM measured after 60 mins in absence of NADPH by LC-MS/MS analysis; format: ADME, Microsome; settings: read-out: Stabilty
# Procedure, shortened: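 Rat liver microsomes (0.5 mg/mL) were incubated at 37 °C with 1 μM compound in pH 7.4 potassium phosphate/MgCl2 buffer for 1 h, with buffer in place of the NADPH regeneration system. After acetonitrile precipitation, percent parent remaining was measured by LC-MS/MS.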
# [17] = test system: MDA-MB-231; test: Antiproliferative activity against human MDA-MB-231 cells assessed as cell viability at 0.1 uM measured after 24 hrs by MTT assay (reference value: 100%); format: functional; settings: read-out: Activity
# [18] = test system: MDA-MB-231; test: Antiproliferative activity against human MDA-MB-231 cells assessed as cell viability at 0.1 uM measured after 72 hrs by MTT assay (reference value: 100%); format: functional; settings: read-out: Activity
# [19] = test system: MDA-MB-231; test: Induction of apoptosis in human MDA-MB-231 cells assessed as late apoptotic cells at 0.1 uM incubated for 48 hrs by Annexin V-FITC/PI staining based flow cytometric analysis (reference value: 1.49%); format: functional
# [20] = biological target: MAP kinase-interacting serine/threonine-protein kinase 1 (Homo sapiens) (UniProt Q9BUB5); test: Inhibition of GST-tagged full length human MKNK1 expressed in insect expression system at 1 uM by Selectscreen kinase assay; procedure, shortened: as §1
# [21] = test system: MDA-MB-231; test: Induction of apoptosis in human MDA-MB-231 cells assessed as late apoptotic cells at 0.2 uM incubated for 48 hrs by Annexin V-FITC/PI staining based flow cytometric analysis (reference value: 1.49%); format: functional
# [22] = test system: MDA-MB-231; test: Antiproliferative activity against human MDA-MB-231 cells assessed as cell viability at 0.5 uM measured after 72 hrs by MTT assay (reference value: 100%); format: functional; settings: read-out: Activity
# [23] = test system: A549; test: Antiproliferative activity against human A549 cells assessed as reduction in cell viability measured after 24 to 72 hrs by MTT assay; format: functional, cell-based; settings: dose 0.1-2.5 µM, time 24-72 hrs
# [24] = test system: A549; test: Antiproliferative activity against human A549 cells assessed as cell viability at 0.5 uM measured after 48 hrs by MTT assay (reference value: 100%); format: functional; settings: read-out: Activity
# [25] = test system: MDA-MB-231; test: Induction of cell cycle arrest in human MDA-MB-231 cells assessed as accumulation of cells at G0/G1 phase at 0.4 uM measured after 48 hrs by PI staining based flow cytometry method (reference value: 43.43%); format: functional
# [26] = biological target: Mitogen-activated protein kinase 1 (Homo sapiens) (UniProt P28482); test: Inhibition of GST-tagged full length human ERK2 expressed in Escherichia coli at 1 uM by Selectscreen kinase assay; procedure, shortened: as §1
# [27] = biological target: Proto-oncogene tyrosine-protein kinase receptor Ret (Homo sapiens) (UniProt P07949); test: Inhibition of GST-tagged human RET cytoplasmic domain expressed in baculovirus expression system at 1 uM by Selectscreen kinase assay; procedure, shortened: as §1
# [28] = biological target: Interleukin-1 receptor-associated kinase 4 (Homo sapiens) (UniProt Q9NWZ3); test: Inhibition of His-tagged full length human IRAK4 expressed in baculovirus expression system at 1 uM by Selectscreen kinase assay; procedure, shortened: as §1
# [29] = test system: MDA-MB-231; test: Induction of apoptosis in human MDA-MB-231 cells assessed as viable cells at 0.2 uM incubated for 48 hrs by Annexin V-FITC/PI staining based flow cytometric analysis (reference value: 95.84%); format: functional; settings: read-out: Activity
# [30] = test system: MDA-MB-231; test: Induction of cell cycle arrest in human MDA-MB-231 cells assessed as accumulation of cells at S phase at 0.1 uM measured after 48 hrs by PI staining based flow cytometry method (reference value: 39.17%); format: functional
# Sequence of Mitogen-activated protein kinase 1 (Homo sapiens) (P28482 whole entry, the tested form may be a part): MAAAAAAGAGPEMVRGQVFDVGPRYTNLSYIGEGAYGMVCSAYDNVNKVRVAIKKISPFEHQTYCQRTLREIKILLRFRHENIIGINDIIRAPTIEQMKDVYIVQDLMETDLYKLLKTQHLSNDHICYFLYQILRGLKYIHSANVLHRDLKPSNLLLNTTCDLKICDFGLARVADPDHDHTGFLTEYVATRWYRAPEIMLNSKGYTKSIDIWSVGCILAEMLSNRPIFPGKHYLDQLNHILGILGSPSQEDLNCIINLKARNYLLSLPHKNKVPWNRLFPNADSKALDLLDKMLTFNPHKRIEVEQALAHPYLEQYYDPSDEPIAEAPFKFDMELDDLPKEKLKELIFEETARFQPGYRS
# Sequence of Calcium/calmodulin-dependent protein kinase kinase 2 (Homo sapiens) (Q96RR4 2-588 limits assumed): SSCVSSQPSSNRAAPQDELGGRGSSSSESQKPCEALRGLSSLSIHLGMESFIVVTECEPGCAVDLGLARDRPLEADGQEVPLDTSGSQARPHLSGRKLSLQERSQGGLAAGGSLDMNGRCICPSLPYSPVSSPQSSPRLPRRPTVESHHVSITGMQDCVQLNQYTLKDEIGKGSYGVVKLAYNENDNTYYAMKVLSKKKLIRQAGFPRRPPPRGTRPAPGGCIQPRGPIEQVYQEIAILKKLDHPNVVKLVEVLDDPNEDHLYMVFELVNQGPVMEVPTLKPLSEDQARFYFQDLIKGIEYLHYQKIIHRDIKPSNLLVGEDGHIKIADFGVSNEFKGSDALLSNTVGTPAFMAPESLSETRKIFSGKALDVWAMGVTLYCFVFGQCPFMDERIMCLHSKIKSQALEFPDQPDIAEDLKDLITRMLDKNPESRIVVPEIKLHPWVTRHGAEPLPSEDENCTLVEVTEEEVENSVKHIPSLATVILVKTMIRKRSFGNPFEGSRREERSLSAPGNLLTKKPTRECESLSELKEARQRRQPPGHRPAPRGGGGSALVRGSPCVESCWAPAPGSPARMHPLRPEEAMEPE
# Sequence of Mast/stem cell growth factor receptor Kit (Homo sapiens) (P10721 whole entry, the tested form may be a part): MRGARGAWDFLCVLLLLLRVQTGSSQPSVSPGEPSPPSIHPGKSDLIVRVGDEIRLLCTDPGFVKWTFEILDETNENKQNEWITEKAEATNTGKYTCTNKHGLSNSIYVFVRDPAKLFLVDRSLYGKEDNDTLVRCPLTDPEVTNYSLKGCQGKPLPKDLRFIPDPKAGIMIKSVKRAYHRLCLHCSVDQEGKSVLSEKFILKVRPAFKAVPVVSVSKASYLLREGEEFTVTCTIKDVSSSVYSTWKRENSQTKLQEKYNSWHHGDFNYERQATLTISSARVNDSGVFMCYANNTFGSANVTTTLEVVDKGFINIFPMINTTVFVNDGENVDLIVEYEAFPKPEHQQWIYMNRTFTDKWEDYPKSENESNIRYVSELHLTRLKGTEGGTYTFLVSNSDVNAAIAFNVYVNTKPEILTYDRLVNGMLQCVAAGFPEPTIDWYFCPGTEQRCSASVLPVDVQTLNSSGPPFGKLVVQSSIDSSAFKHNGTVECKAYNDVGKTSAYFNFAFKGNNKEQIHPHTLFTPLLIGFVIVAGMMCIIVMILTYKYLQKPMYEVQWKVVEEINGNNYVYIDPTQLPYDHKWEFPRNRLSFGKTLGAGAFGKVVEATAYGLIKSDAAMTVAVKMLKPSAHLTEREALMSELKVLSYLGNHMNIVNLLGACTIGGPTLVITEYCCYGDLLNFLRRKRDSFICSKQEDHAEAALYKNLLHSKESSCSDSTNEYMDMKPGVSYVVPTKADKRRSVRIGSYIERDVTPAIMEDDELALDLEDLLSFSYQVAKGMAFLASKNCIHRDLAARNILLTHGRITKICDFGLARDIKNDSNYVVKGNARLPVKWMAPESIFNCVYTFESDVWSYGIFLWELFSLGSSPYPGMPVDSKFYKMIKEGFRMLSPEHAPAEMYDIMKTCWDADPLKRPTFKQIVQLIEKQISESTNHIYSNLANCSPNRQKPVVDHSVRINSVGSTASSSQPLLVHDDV
# Sequence of Proto-oncogene tyrosine-protein kinase receptor Ret (Homo sapiens) (P07949 whole entry, the tested form may be a part): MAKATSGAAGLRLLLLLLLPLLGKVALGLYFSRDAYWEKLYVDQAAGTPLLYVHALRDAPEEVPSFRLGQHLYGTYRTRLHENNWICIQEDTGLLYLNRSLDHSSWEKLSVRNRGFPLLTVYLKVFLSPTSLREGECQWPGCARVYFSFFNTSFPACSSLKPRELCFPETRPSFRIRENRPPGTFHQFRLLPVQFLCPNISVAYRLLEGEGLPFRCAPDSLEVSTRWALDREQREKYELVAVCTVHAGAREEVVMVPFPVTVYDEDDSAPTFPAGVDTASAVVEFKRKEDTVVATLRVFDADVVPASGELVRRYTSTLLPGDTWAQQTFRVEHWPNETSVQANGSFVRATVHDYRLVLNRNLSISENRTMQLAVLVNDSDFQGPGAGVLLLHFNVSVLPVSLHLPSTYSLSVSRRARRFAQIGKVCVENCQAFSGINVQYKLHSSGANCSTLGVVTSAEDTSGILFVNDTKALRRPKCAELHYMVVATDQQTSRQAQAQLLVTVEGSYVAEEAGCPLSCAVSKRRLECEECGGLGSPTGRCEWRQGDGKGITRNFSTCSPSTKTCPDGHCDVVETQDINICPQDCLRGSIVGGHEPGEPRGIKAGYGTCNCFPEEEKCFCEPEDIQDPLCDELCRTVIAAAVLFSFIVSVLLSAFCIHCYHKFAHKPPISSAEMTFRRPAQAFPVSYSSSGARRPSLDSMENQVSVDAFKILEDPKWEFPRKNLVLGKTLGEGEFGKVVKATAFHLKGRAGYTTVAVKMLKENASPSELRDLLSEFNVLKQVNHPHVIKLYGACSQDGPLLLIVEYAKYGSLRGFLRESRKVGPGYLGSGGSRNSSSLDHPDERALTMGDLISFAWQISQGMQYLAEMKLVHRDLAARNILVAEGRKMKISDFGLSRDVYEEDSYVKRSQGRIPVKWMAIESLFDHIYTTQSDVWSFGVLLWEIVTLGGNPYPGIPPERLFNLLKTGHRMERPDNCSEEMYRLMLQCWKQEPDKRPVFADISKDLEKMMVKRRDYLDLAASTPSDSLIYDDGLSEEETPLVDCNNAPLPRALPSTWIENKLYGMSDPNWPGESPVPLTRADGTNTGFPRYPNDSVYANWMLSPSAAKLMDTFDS
# Sequence of Focal adhesion kinase 1 (Q05397 2-1052 limits assumed): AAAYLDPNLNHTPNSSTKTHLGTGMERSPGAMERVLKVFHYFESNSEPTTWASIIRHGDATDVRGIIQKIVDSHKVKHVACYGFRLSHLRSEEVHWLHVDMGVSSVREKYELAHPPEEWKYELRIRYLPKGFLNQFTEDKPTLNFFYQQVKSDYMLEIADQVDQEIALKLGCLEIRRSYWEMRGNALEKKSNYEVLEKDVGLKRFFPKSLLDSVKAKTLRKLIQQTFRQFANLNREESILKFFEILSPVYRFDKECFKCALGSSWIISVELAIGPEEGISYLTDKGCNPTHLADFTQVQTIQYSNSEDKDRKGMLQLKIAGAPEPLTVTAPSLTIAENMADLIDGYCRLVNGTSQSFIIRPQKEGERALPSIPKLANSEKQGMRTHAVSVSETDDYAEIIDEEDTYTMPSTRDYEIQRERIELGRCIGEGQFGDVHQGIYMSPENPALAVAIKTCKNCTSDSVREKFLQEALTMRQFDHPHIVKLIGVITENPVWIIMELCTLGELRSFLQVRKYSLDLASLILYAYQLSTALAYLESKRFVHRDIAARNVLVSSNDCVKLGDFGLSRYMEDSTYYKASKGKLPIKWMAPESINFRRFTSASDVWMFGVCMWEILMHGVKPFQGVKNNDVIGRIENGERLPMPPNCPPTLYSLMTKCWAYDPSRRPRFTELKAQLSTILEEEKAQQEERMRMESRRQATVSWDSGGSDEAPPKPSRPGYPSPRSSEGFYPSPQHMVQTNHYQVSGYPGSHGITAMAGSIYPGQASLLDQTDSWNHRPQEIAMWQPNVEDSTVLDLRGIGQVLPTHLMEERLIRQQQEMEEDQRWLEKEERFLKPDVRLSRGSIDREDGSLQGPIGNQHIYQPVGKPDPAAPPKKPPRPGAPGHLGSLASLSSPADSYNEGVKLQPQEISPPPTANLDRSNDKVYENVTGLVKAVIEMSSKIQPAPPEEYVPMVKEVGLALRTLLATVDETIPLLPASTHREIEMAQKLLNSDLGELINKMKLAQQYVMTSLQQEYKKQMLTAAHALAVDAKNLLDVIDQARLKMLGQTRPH
# Sequence of Tyrosine-protein kinase ZAP-70 (Homo sapiens) (P43403 whole entry): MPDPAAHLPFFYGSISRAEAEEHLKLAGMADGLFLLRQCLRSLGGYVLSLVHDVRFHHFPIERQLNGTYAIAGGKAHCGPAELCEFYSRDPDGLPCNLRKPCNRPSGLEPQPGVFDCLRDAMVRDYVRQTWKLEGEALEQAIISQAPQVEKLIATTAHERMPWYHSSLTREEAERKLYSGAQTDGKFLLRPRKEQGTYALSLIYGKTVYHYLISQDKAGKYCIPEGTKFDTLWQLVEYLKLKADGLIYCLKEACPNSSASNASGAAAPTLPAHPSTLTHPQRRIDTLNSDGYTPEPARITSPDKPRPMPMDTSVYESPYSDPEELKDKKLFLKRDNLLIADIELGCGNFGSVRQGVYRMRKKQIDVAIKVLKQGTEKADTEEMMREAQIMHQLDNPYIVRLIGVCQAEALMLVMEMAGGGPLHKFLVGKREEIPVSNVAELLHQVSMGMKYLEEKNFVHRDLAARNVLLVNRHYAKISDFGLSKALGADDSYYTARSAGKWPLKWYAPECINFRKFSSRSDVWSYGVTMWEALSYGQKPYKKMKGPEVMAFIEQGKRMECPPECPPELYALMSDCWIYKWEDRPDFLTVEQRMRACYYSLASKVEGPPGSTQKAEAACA
structure (smiles),measurement,setting,value
COc1ccccc1-c1csc2cnc(Nc3ccc(C(=O)NC4CCNCC4)c(F)c3)nc12,inhibition,[1],63%
same,inhibition,[2],100%
same,viability at 0.1 µM,[3],74.1%
same,inhibition,[4],97%
same,viability at 0.5 µM,[5],40.7%
same,Activity,[6],39.11%
same,inhibition,[7],77%
same,inhibition,[8],33%
same,inhibition,[9],41%
same,inhibition,[10],6%
same,viability at 0.1 µM,[11],85.5%
same,"remaining at 1 h, 1 µM",[12],72.4%
same,Activity,[13],3.55%
same,viability at 0.1 µM,[14],96.4%
same,Activity,[15],Dose-dependent effect
same,"remaining at 1 h, 1 µM",[16],92.1%
same,viability at 0.1 µM,[17],97.6%
same,viability at 0.1 µM,[18],69.7%
same,Activity,[19],4.36%
same,inhibition,[20],13%
same,Activity,[21],13.55%
same,viability at 0.5 µM,[22],31%
same,Activity,[23],Dose-dependent effect
same,viability at 0.5 µM,[24],47.4%
same,Activity,[25],56.27%
same,inhibition,[26],1%
same,inhibition,[27],97%
same,inhibition,[28],72%
same,viability at 0.2 µM,[29],75%
same,Activity,[30],41.96%
